Assay outcomes as filed in PubChem BioAssay.
Sampled rows, rich in hits. Any-hit rate of the full collection: about 3.3%.
PMI act hi M6P – PMI (human) activation, high substrate; P34949; coupled PMI enzyme assay, resazurin fluorescence, 20 min; stronger effect = higher value; 1 = untreated enzyme, 0 = substrate-free blank; activation factor at 20 µM; actives 0.34% (n = 190,000);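 active means activation factor of 2 or more at 20 µM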
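Test system: human phosphomannose isomerase with PGI, G6PDH, diaphorase coupling enzymes; amount: 15 ng/mL PMI; incubation: enzyme reaction with compound 20 min at room temperature; technique: resorufin fluorescence (Ex 544/Em 590 nm) from resazurin via diaphorase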
ROMK mod – human ROMK K+ channel modulation, primary screen; P48048; Tet-inducible ROMK, thallium flux fluorescence; actives lie on both sides; B-score at 10 µM; actives 2% (n = 130,000);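 active means signal ratio slope over the read window, or its plate-corrected B-score, at least 3 SD from the plate mean, either direction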;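 further: B-score of the F/F0 ratio slope over 7 to 12 s after thallium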
PMI act – activators of human phosphomannose isomerase. purified human PMI, coupled resazurin fluorescence, 20 min; stronger effect = higher value; 1 = vehicle control, 0 substrate-free wells. P34949. activation factor at 20 µM. AID 1214. actives 0.005% (n = 190,000);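 active means activation factor of 2 or more at 20 µM, relative to plate controls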
ABCB1 block – blocks JC-1 efflux by human ABCB1 transporter; P08183; CCRF-Adr cells, flow cytometry; inhibition, % at 6.6 µM; actives 0.067% (n = 190,000); AID 1326; in the data active means inhibition above about 40%;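 further: higher value means more JC-1 retained so stronger ABCB1 efflux block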
KCC2 mod – modulators of human KCC2 chloride dependent transport; Q9H2X9; KCC2 cells, thallium flux FluoZin-2 fluorescence; AID 1456; B-score of Tl+ flux slope (higher = more flux/activation; lower = inhibition) at 10 µM; actives 2.2% (n = 190,000);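 active means thallium flux slope and its plate-corrected score both differing from the plate sample mean at a set confidence after two filtering rounds, in either direction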;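 further: slope of fluorescence scaled to starting intensity during 10 to 20 s after thallium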
ABCG2 inh – human ABCG2 inhibition, ABCB1 as counter-screen. actives 0.1% (n = 190,000). inhibition, % at 6.6 µM. AID 1325. IgMXP3 cells, JC-1 efflux, flow cytometry;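 active means inhibition above 80%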
Target sequence (Q9UNQ0 whole entry, looked up): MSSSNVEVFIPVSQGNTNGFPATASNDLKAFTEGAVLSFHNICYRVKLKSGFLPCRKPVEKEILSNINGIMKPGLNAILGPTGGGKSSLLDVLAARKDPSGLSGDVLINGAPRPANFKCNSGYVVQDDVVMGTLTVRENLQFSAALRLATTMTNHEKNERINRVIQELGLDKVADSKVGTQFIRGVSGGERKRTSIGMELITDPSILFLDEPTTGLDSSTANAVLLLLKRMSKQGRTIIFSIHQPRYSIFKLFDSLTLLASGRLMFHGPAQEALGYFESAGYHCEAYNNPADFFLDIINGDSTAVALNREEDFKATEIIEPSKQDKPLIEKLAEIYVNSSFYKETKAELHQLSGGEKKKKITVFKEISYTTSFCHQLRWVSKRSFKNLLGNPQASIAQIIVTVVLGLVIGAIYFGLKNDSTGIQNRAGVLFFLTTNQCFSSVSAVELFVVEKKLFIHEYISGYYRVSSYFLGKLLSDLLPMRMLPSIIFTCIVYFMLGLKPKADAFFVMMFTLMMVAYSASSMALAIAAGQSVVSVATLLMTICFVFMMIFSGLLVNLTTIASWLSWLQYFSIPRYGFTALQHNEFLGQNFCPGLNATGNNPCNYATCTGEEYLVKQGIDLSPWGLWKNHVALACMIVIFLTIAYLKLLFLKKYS
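test system = two drug-resistant human cell lines, ABCG2 and ABCB1 | amount = 3 million cells/mL final, two lines in 1:1 ratio | reagent = JC-1 transporter substrate | doses = one concentration, 6.6 µM final | incubation = 10 min at 25 °C | signal = flow cytometric JC-1 green MFI at 530 nm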
ROMK retest – human ROMK channel modulation, retest confirmation | AID 1917 | shares compounds with ROMK mod | normalized thallium flux (F/F0 slope) at 10 µM | actives 54% (n = 3,000) | ROMK thallium flux, fluorescence ratio; stronger effect = lower value;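 active means Flux at 10 µM at least 3 SD below or above vehicle control mean in one or both replicates; inconclusive means no clear call, values can overlap the other calls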
Hits are given with their value; – = inactive; ? = inconclusive; · = no result shown.

SMILES	PMI act hi M6P	ROMK mod	PMI act	ABCB1 block	KCC2 mod	ABCG2 inh	ROMK retest
O=C(O)c1ccc2c(=O)n(-c3ccccc3F)c(=S)[nH]c2c1	–	–	–	–	–	–	·
NN=C1c2cc([N+](=O)[O-])ccc2-c2ccc([N+](=O)[O-])cc21	–	–	–	–	–	–	·
Cc1cc(NC(=O)CN2C(=O)/C(=C/c3cccc(Br)c3)SC2=S)no1	–	-4.2	–	–	–	–	–
COc1cc(C2C(C#N)=C(N)Oc3cc4c(cc32)OCO4)cc(OC)c1OC (configuration not stated)	–	4.71	–	–	–	–	–
COc1ccccc1C(=O)Nc1cc(-c2nn3c(C)nnc3s2)ccc1C	·	·	·	·	–	·	·
CCOc1ccc(-n2c(SCC(=O)Nc3cc(C)on3)nnc2-c2c[nH]c3ccccc23)cc1	–	4.3	–	–	–	–	–
O=C(CCN1C(=O)C2C3C=CC(C3)C2C1=O)N1CCN(c2ccc([N+](=O)[O-])cc2)CC1 (configuration not stated)	–	–	–	–	–	–	–
Oc1c(/C=C/C=C/C=Nc2ccccc2)sc(=S)n1Cc1ccccc1	·	·	·	·	–	·	·
O=C(NC1CCCCC1)C(c1cccnc1)N(C(=O)CCl)c1cccc(Cl)c1 (configuration not stated)	–	-3.3	–	–	–	–	0.051
Cc1ccc(S(=O)(=O)N2CCCN(c3nc4cc(C)ccc4cc3C#N)CC2)cc1	–	·	–	–	–	–	–
O=C(O)c1ccc(N2CCOCC2)c(N2C(=O)C3C4C=CC(C4)C3C2=O)c1 (configuration not stated)	–	–	–	–	–	–	–
CCOC(=O)C1=C(O)C(=O)N(c2ccc(S(N)(=O)=O)cc2)C1c1ccccc1 (configuration not stated)	–	·	–	–	–	–	–
CCOC1=NN(c2ncc(C(F)(F)F)cc2Cl)C(=O)/C1=C/N(C)C	–	–	–	–	·	–	·
O=C(CN1CCN(S(=O)(=O)c2ccc(Cl)s2)CC1)N1CCOCC1	·	-3.2	·	·	–	·	–
CN=C1S/C(=C\c2cn(CC(=O)OC)c3ccccc23)C(=O)N1C	–	0.78	–	–	·	–	–
O=C(CNCc1ccc(F)cc1)Nc1ccccc1[N+](=O)[O-]	–	–	–	–	–	–	·
O=C(ON=C1CCN(c2ccc([N+](=O)[O-])cc2)CC1)c1ccccc1	–	·	–	–	–	–	0.067
NC(=O)C1=NOC(CNc2ncc(C(F)(F)F)cc2Cl)C1 (configuration not stated)	–	2.4	–	–	–	–	–
CC(C)NC(=O)c1cc2ccccc2o1	–	–	–	–	–	–	·
Cc1ccc(N2C(=O)C3ON(c4ccccc4)C(CC(C)C)C3C2=O)cc1 (configuration not stated)	·	·	·	·	–	·	·
CC(=O)c1cc(NC(=O)c2cccc(C(F)(F)F)c2)c(=O)oc1/C=C/N(C)C	–	·	–	–	–	–	·
COc1ccccc1OCC(O)Cn1c(=N)n(Cc2ccccc2)c2ccccc21 (configuration not stated)	–	-7.8	–	–	–	–	0.048
Cc1cc[n+](-c2[nH]c(=O)sc2/C=N/N=C(\[O-])c2ccccc2)cc1C	–	-6.6	–	–	–	–	0.047
c1ccc(Cc2nnc(N3CCCCC3)c3ccccc23)cc1	–	-2.2	–	–	–	–	0.067
CSc1ccccc1NC(=O)CN1CCN(Cc2ccccc2)CC1	–	-3.07	–	–	–	–	–
SMILES	PMI act hi M6P	ROMK mod	PMI act	ABCB1 block	KCC2 mod	ABCG2 inh	ROMK retest
CC(/C=C1\SC(=S)N(CCCC(=O)Nc2ccc(C(=O)O)cc2)C1=O)=C\c1ccccc1	–	-2.8	–	–	–	–	0.058
O=C(/C=C/c1cn(-c2ccccc2)nc1-c1cccnc1)N1CCCC1	–	–	–	–	–	–	·
O=C(Nc1nnc(-c2ccco2)o1)c1ccc(N2C(=O)CCC2=O)cc1	–	–	–	–	–	–	·
CCNC(=S)NNC(=O)c1ccc(OC)cc1	–	–	–	–	–	–	·
O=C(c1coc2ccc(O)cc12)C1CC1	–	·	–	–	–	–	·
CCN1CCN(C(=S)c2ccc(OCC(=O)N3CCOCC3)cc2)CC1	–	·	–	–	–	–	·
CCOC(=O)c1[nH]c2ccc(OC)cc2c1C	–	–	–	–	–	–	·
CC(C)(C)OC(=O)NCCCCCc1nnc(SCC(=O)Nc2cccc(Cl)c2)o1	–	-4.9	–	–	·	–	0.064
CN(C)S(=O)(=O)c1cccc(C(=O)NCc2cccs2)c1	–	–	–	–	–	–	·
COCCNC(=S)NNc1ccccc1[N+](=O)[O-]	–	·	–	–	–	–	·
COc1cccc(-c2nnc(NC(=O)c3ccccc3Br)o2)c1	·	·	·	·	–	·	·
COC(=O)[C@@]1(Cc2ccc(OC)cc2)[C@H]2c3cc(C(=O)N(C)C)n(CCc4ccc(OC)c(Br)c4)c3C[C@H]2CN1C(=O)c1ccccc1	–	-3.8	–	–	–	–	0.065
COc1ccc(/C=C2/SC(c3ccc(C)cc3)=NC2=O)cc1OC	–	-3.2	–	–	·	–	0.053
Cc1csc(-c2cnn(-c3ccccc3)c2NC(=O)c2ccc(C(F)(F)F)cc2)n1	–	–	–	–	–	–	·
O=C(O)C1CCC(=O)N1C(=O)OCc1ccccc1 (configuration not stated)	·	·	·	·	–	·	·
O=C(/C=C/c1ccc(Cl)cc1)c1cccnc1	–	-8.1	–	–	–	–	0.043
Cc1ccccc1-n1sc2cc(F)ccc2c1=O	–	-4.7	–	–	–	–	0.057
O=S(CC1CC1(Cl)Cl)CC1CC1(Cl)Cl (configuration not stated)	–	·	–	–	–	–	·
FC(F)(F)c1cnc(NNC(=S)Nc2cccnc2)c(Cl)c1	–	·	–	–	–	–	·
O=C1NC(=S)S/C1=C\c1coc2ccc(O)cc2c1=O	·	·	·	·	–	·	0.032
